Measured values gathered from unrelated publications.
Each line is one published result; the experiments were not run side by side.
CDK1 with cyclin B: Cyclin-dependent kinase 1, with cyclin B (CDK1, Homo sapiens, UniProt P06493)
CDK1 with cyclin A: Cyclin-dependent kinase 1, with cyclin A (CDK1, Homo sapiens, UniProt P06493)
CDK1 with cyclin B1: Cyclin-dependent kinase 1, with cyclin B1 (CDK1, Homo sapiens, UniProt P06493)

| target | observed | action | method | tested at | endpoint | value | Structure (SMILES) |
| --- | --- | --- | --- | --- | --- | --- | --- |
| CDK1 with cyclin B | enzyme activity | inhibitor |  | 1 µM | inhibition | -13% | C=CC(=O)Nc1cc(Nc2nccc(Nc3cc(Cl)c(F)cc3C(C)(C)O)n2)c(OC)cc1N1CC[C@@H](N(C)C)C1 |
| CDK1 with cyclin B | enzyme activity | inhibitor |  | 1 µM | remaining activity | 66.9% | CC(C)(O)[C@H]1CC[C@H](Nc2ccc3ncc(-c4cccc(C(F)(F)F)c4)n3n2)CC1 |
| CDK1 with cyclin B | cell-free assay |  |  | 0.5 µM | remaining signal | 83% | COc1cc(OC)c(C=C2C(O)=Nc3ccccc32)c(OC)c1 |
| CDK1 with cyclin B | enzyme activity | inhibitor |  | 0.3 µM | inhibition | -5% | CNC(=O)c1cc(Oc2ccc(NC(=O)Nc3ccc(Cl)c(C(F)(F)F)c3)cc2)ccn1 |
| CDK1 with cyclin B | enzyme activity | inhibitor |  | 10 µM | inhibition | -6% | Cc1ccc(-n2nc(C(C)(C)C)cc2NC(=O)Nc2ccc(OCCN3CCOCC3)c3ccccc23)cc1 |
| CDK1 with cyclin B | enzyme activity | inhibitor |  | 1 µM | inhibition | < 10% | CCCS(=O)(=O)Nc1ccc(F)c(C(=O)c2c[nH]c3ncc(-c4ccc(Cl)cc4)cc23)c1F |
| CDK1 with cyclin A | cell-free assay |  |  | 0.5 µM | remaining signal | 31.7% | CC(C)[C@H](CO)Nc1nc(Nc2cccc(Cl)c2)c2ncn(C(C)C)c2n1 |
| CDK1 with cyclin B | enzyme activity | inhibitor | radiometric | 1 µM | remaining activity | 20% | Cc1cnc(NC2CCOCC2)nc1-n1cnc(C(=O)NC(CN)c2cc(F)cc(Cl)c2)c1 (stereo not shown) |
| CDK1 with cyclin B | enzyme activity | inhibitor |  | 0.3 µM | inhibition | 14% | Cc1ccc(Nc2nccc(N(C)c3ccc4c(C)n(C)nc4c3)n2)cc1S(N)(=O)=O |
| CDK1 with cyclin A | cell-free assay |  |  | 0.5 µM | remaining signal | 96.1% | O=C1NC(=O)c2cc(Nc3ccc(F)cc3)c(Nc3ccc(F)cc3)cc21 |
| CDK1 with cyclin B | enzyme activity | inhibitor |  | 10 µM | remaining activity | 92.7% | Cc1sc(C(=O)NC2COC2)cc1-n1cc(NC(=O)Nc2c(F)cccc2Cl)cn1 |
| CDK1 with cyclin B | enzyme activity | inhibitor |  | 1 µM | inhibition | 3% | COc1cc2ncnc(Nc3ccc(Oc4ccccc4)cc3C)c2cc1OC |
| CDK1 with cyclin B | enzyme activity | inhibitor |  | 0.3 µM | inhibition | 2% | CCN(CC)CCNC(=O)c1c(C)[nH]c(/C=C2\C(=O)Nc3ccc(F)cc32)c1C |
| CDK1 with cyclin B | cell-free assay |  |  | 0.5 µM | remaining signal | 68.7% | O=Nc1c(-c2c(O)[nH]c3ccccc23)[nH]c2ccccc12 |
| Cyclin-dependent kinase 1, with cyclin E (CDK1, Homo sapiens, UniProt P06493) | enzyme activity | inhibitor |  | 5 µM | remaining activity | 94.7% | O=C(Nc1cnn(-c2csc(C(=O)NC3COC3)c2)c1)Nc1ccccc1Cl |
| CDK1 with cyclin B | enzyme activity | inhibitor |  | 10 µM | remaining activity | 102% | CCCOc1ccc(OC)c(F)c1C(=O)c1ccc(C(=O)N[C@@H]2CNC[C@H]2NC(=O)c2ccc3[nH]ncc3c2)cc1 |
| Cyclin-dependent kinase 1, with cyclin E1 (CDK1, Homo sapiens, UniProt P06493) | enzyme activity | inhibitor | radiometric | 1 µM | remaining activity | 83% | CC(C)(C)c1nc2c(s1)c1nc(N)ncc1c1ccc(NS(=O)(=O)c3c(F)cccc3F)c(F)c12 |
| Cyclin-dependent kinase 1 (CDK1, Homo sapiens, UniProt P06493) | target engagement in cells | inhibitor | chemoproteomics | 20 mM | inhibition | -6.5% | c1ccc(CNc2nc(N3CCOc4ccccc43)nc3c2CCCC3)cc1 |
| CDK1 with cyclin B | enzyme activity | inhibitor |  | 10 µM | remaining activity | 111% | CCN(CC)c1ccc(C2=NNC(=O)CC2C)cc1[N+](=O)[O-] (stereo not shown) |
| CDK1 with cyclin B1 | enzyme activity | inhibitor | radiometric | 1 µM | remaining activity | 89% | CC(C)(C)c1nc(-c2cccc(NS(=O)(=O)c3c(F)cccc3F)c2F)c(-c2ccnc(N)n2)s1 |
| CDK1 with cyclin B | cell-free assay |  |  | 0.5 µM | remaining signal | 85.5% | O=C1NC(=O)c2c1c1c3ccccc3[nH]c1n1cncc21 |
| CDK1 with cyclin B1 | enzyme activity | inhibitor |  | 0.1 µM | inhibition | -14.8% | CC/C(=N\NC(=O)NCc1cccc(O)c1)c1ccc(O)c(C)c1O |
| CDK1 with cyclin A | cell-free assay |  |  | 0.5 µM | remaining signal | 24.8% | N#CCCc1ccc2c(c1)-c1[nH]c3ccc([N+](=O)[O-])cc3c1CC(=O)N2 |
| CDK1 with cyclin B | enzyme activity | inhibitor |  | 1 µM | inhibition | -8% | CN1CC(Oc2cnc(C#N)cc2-c2ccn3nc(NC(=O)C4CC4)cc3c2)C1 |
| CDK1 with cyclin B | cell-free assay |  |  | 0.5 µM | remaining signal | 46.6% | CC(C)n1cnc2c(Nc3cccc(Cl)c3)nc(NCCO)nc21 |
| CDK1 with cyclin B | enzyme activity | inhibitor |  | 0.4 µM | inhibition | 0% | CNCc1ccc(-c2cc(-c3nc(-c4ccc(S(=O)(=O)C(C)C)cc4)cnc3N)on2)cc1 |
| CDK1 with cyclin A | cell-free assay |  |  | 0.5 µM | remaining signal | 91.9% | O=C1Nc2ccc(Cl)cc2C1=Cc1cc(Cl)c(O)c(Cl)c1 |
| CDK1 with cyclin B | enzyme activity | inhibitor |  | 5 µM | remaining activity | 105% | O=C(Nc1cnn(-c2csc(C(=O)NC3COC3)c2)c1)Nc1c(F)cccc1Cl |
